Drawing on ChEMBL document CHEMBL1123026, “Preparation and antiarthritic and analgesic activity of 4,5-diaryl-2-(substituted thio)-1H-imidazoles and their sulfoxides and sulfones” (1985), this text covers ED50 and Decrease for 16 compounds.

What all share (assay type): functional
The subject of test [1] is Mus musculus. In words: Effective dose by mouse phenyl-p-benzoquinone writhing (PQW)assay after peroral administration; activity value ranges from (2.3-15.7). To be noted: po. In a few lines: (§1)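 Fasted (17-21 h) female white mice, 5-20 per double-blind test, dosed orally with compound suspended in 1% methylcellulose. 0.20 mL aqueous 0.01% phenyl-p-benzoquinone given i.p. 6 min before a 10-min observation for stretching/writhing. ED50 (dose protecting 50% of mice) calculated by the moving-average method.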
In general terms: In writhing tests, fewer writhes than in controls are read as antinociception.

In test [2] the test system is Mus musculus. The test can be described thus: Effective dose by mouse phenyl-p-benzoquinone writhing (PQW)assay after peroral administration; activity value ranges from (3.1 - 39.5). Conditions: po. The gist of the method:
as §1

The subject of test [3] is Rattus norvegicus. The test can be described thus: Effective dose determined against rat adjuvant arthritis after peroral administration. To be noted: po. In a few lines:
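Male Lewis rats (130-150 g) given 0.1 mL Mycobacterium butyricum adjuvant (5 mg/mL in mineral oil) s.c. into the right hind paw; arthritis developed for 2 weeks. Groups of 10 matched for severity were dosed orally by gavage in PVA-acacia vehicle (10 mL/kg) for 7 days. Uninjected left paw volume was measured the day after the last dose. Percent decrease was calculated vs arthritic and nonarthritic controls. ED50 was read from a visually fitted semilog dose-response line.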

The test system of test [4] is Mus musculus. In words: Effective dose by mouse phenyl-p-benzoquinone writhing (PQW)assay after peroral administration; activity value ranges from (0.028-0.065). Conditions: po.
Test [5] concerns Mus musculus. In words: Effective dose determined by mouse phenyl-p-benzoquinone writhing (PQW) assay after peroral administration. To be noted: po. In a few lines: as §1
For test [6], the system named is Rattus norvegicus. In words: Decrease in paw volume by the effect of compound at a dose of 75 mg/kg, highest dose (75 mg/kg). The gist of the method:
(§2)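 Male Lewis rats (130-150 g) got 0.1 mL adjuvant (heat-killed Mycobacterium butyricum, 5 mg/mL in mineral oil) subplantar in the right hind paw and were left 2 weeks. Groups of 10 matched for severity were dosed orally by gavage (PVA-acacia vehicle, 10 mL/kg) for 7 days. Uninjected left hind paw volume was read the next day. % decrease = (arthritic control − treated)/(arthritic − nonarthritic control) × 100; Student's t-test.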

Test [7] deals with Mus musculus. The test can be described thus: Effective dose by mouse phenyl-p-benzoquinone writhing (PQW)assay after peroral administration; 5.3-45.9. Conditions: po.
The subject of test [8] is Mus musculus. The test can be described thus: Effective dose by mouse phenyl-p-benzoquinone writhing (PQW)assay after peroral administration; activity value ranges from (6.0 - 18.0). To be noted: po. In a few lines: as §1
In test [9] the test system is Rattus norvegicus. The test can be described thus: Decrease in paw volume was evaluated at dose 10 mg/kg. The gist of the method: as §2
For test [10], the system named is Mus musculus. The test can be described thus: Effective dose by mouse phenyl-p-benzoquinone writhing (PQW)assay after peroral administration; 51.5-243. Conditions: po.
For test [11], the system named is Mus musculus. In words: Effective dose by mouse phenyl-p-benzoquinone writhing (PQW)assay after peroral administration; 16.6-69.5. To be noted: po.
For test [12], the system named is Mus musculus. The test can be described thus: Effective dose by mouse phenyl-p-benzoquinone writhing (PQW)assay after peroral administration; activity value ranges from (8.6 - 78.6). Conditions: po. The gist of the method: as §1
In test [13] the test system is Mus musculus. The test can be described thus: Effective dose by mouse phenyl-p-benzoquinone writhing (PQW)assay after peroral administration; activity value ranges from (10.9-125.8). To be noted: po. The gist of the method: as §1
Test [14] deals with Mus musculus. The test can be described thus: Effective dose by mouse phenyl-p-benzoquinone writhing (PQW)assay after peroral administration; 26.7-130. Conditions: po.
The test system of test [15] is Mus musculus. The test can be described thus: Effective dose by mouse phenyl-p-benzoquinone writhing (PQW)assay after peroral administration; 0.16-0.57. To be noted: po.
Test [16] deals with Mus musculus. In words: Effective dose by mouse phenyl-p-benzoquinone writhing (PQW)assay after peroral administration; activity value ranges from (22.9 - 118). Conditions: po. In a few lines:
as §1

Test [17] deals with Mus musculus. In words: Effective dose by mouse phenyl-p-benzoquinone writhing (PQW)assay after peroral administration; activity value ranges from (0.48-1.53). Conditions: po.
The test system of test [18] is Mus musculus. The test can be described thus: Effective dose by mouse phenyl-p-benzoquinone writhing (PQW)assay after peroral administration; activity value ranges from (0.05-0.27). To be noted: po.

What is called ED50 is the dose that gives a 50% effect, or the effect in half of the subjects. For `O=S(=O)(c1nc(-c2ccccc2)c(-c2ccccc2)[nH]1)C(F)F`, the ED50 in the test on Mus musculus [1] is 6 mg/kg. On to `[O-][S+](c1nc(-c2ccc(Cl)cc2)c(-c2ccc(Cl)cc2)[nH]1)C(F)(F)C(F)F` (configuration not stated), for which the values for the ED50 with Mus musculus [2] and with Rattus norvegicus [3] were 11 mg/kg and 0.22 mg/kg, respectively.

`COc1ccc(-c2nc(S(=O)(=O)C(F)(F)F)[nH]c2-c2ccc(OC)cc2)cc1` gave an ED50 in the test with Mus musculus [4] of 0.043 mg/kg. For `CC[S+]([O-])c1nc(-c2ccccc2)c(-c2ccccc2)[nH]1` (configuration not stated), the ED50 with Mus musculus [5] is > 130 mg/kg. In addition, the Decrease in the test with Rattus norvegicus [6] worked out at 44%. As to `Fc1ccc(-c2nc(SC(F)(F)F)[nH]c2-c2ccc(F)cc2)cc1`, the ED50 amounted to 15.6 mg/kg with Mus musculus [7] and 0.035 mg/kg in the test on Rattus norvegicus [3]. Take `O=S(=O)(CC(F)(F)F)c1nc(-c2ccccc2)c(-c2ccccc2)[nH]1`: the ED50 in the test with Mus musculus [8] was 10.4 mg/kg; in the test on Rattus norvegicus [3], 15 mg/kg. Turning to `CCOc1ccc(-c2[nH]c(SC(F)(F)C(F)F)nc2-c2ccccc2)cc1`, the ED50 in the test on Mus musculus [5] was > 130 mg/kg. This compound also registered a Decrease with Rattus norvegicus [9] of 32%. In the test with Mus musculus [10], `COc1ccc(-c2nc(SC(F)F)[nH]c2-c2ccc(OC)cc2)cc1` returned an ED50 of 112 mg/kg. For the compound `CN(C)c1ccc(-c2[nH]c(SC(F)(F)C(F)F)nc2-c2ccccc2)cc1`, the ED50 in the test with Mus musculus [11] is 34 mg/kg; in the test with Rattus norvegicus [3] it was 3 mg/kg. For the compound `COc1ccc(-c2nc(S(=O)(=O)CC(C)=O)[nH]c2-c2ccc(OC)cc2)cc1`, the results for the ED50 in the test on Mus musculus [12] and with Rattus norvegicus [3] were 26 mg/kg and 20 mg/kg, respectively. Take `COc1ccc(-c2nc([S+]([O-])C(F)(F)F)[nH]c2-c2ccc(OC)cc2)cc1` (configuration not stated): the results for the ED50 in the test on Mus musculus [13] and in the test on Rattus norvegicus [3] were 37 mg/kg and 3 mg/kg, respectively. For the compound `COc1ccc(-c2nc(SC(F)(F)C(F)Br)[nH]c2-c2ccc(OC)cc2)cc1` (configuration not stated), the ED50 with Mus musculus [14] worked out at 59 mg/kg; in the test on Rattus norvegicus [3], 10 mg/kg. For `COc1ccc(-c2nc(S(=O)(=O)C(F)(F)C(F)Br)[nH]c2-c2ccc(OC)cc2)cc1` (configuration not stated), the ED50 in the test with Mus musculus [15] was 0.3 mg/kg. Take `[O-][S+](c1nc(-c2ccc(Cl)c(Cl)c2)c(-c2ccccc2)[nH]1)C(F)(F)C(F)F` (configuration not stated): the ED50 was 52 mg/kg with Mus musculus [16] and 0.45 mg/kg with Rattus norvegicus [3]. With `O=S(=O)(c1nc(-c2ccc(F)cc2)c(-c2ccccc2)[nH]1)C(F)(F)C(F)F`, the values for the ED50 with Mus musculus [17] and with Rattus norvegicus [3] were 0.86 mg/kg and 0.03 mg/kg, respectively.

Consider `COc1ccc(-c2[nH]c(S(=O)(=O)C(F)(F)F)nc2-c2ccc(F)cc2)cc1`, for which the ED50 with Mus musculus [18] was found to be 0.12 mg/kg.
